Source: ChEMBL document CHEMBL4145487, “A focused fragment library targeting the antibiotic resistance enzyme - Oxacillinase-48: Synthesis, structural evaluation and inhibitor design” (Eur J Med Chem, 2018)

Tests used:
[1] = Inhibition of bacterial beta-lactamase OXA-48 expressed in Escherichia coli strain BL21Star(DE3)pRARE using nitrocefin as substrate; design: species or system Bacteria
Outline: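 OXA-48 carried its native signal peptide and was purified from the periplasm. The assay ran at 25 °C in 100 mM sodium phosphate pH 7.0 with 50 mM NaHCO3 and 0.2 mg/mL BSA, against 25 μM nitrocefin. Velocities were taken from the linear range. IC50 came from a nonlinear fit of response versus log inhibitor concentration, with bottom and top fixed from controls.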

[2] = Binding affinity to bacterial His-tagged beta-lactamase OXA-48 expressed in Escherichia coli strain BL21Star(DE3)pRARE by surface plasmon resonance assay; design: species or system Bacteria
Outline: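 His-tagged OXA-48 amine-coupled to a CM5 chip to around 5000 RU (enzyme at 25 μg/mL in 10 mM MES pH 5.5). Ten dilutions from 400 μM to 10.5 μM were injected for 30 s with 60 s dissociation (300 s for kinetic binders). Sensorgrams were double-referenced. Kd came from a steady-state model with Rmax fixed via a positive control.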

CN(C)c1ccc(-c2cccc(C(=O)O)c2)cc1
IC50 [1]: 390 µM
pIC50 [1]: 3.41
Kd [2]: 220 µM

NCc1cccc(-c2cccc(C(=O)O)c2)c1
IC50 [1]: 600 µM
pIC50 [1]: 3.22
Kd [2]: 800 µM

CC(=O)NCc1cccc(-c2cccc(C(=O)O)c2)c1
IC50 [1]: 130 µM
pIC50 [1]: 3.89
Kd [2]: 130 µM

NCc1ccc(-c2cccc(C(=O)O)c2)cc1
IC50 [1]: 1400 µM
pIC50 [1]: 2.85
Kd [2]: 550 µM

CC(=O)Nc1cccc(-c2cc(C(=O)O)cc(-c3ccc4ncccc4c3)c2)c1
IC50 [1]: 2.9 µM
pIC50 [1]: 5.54
Kd [2]: 49 to 60 µM

O=C(O)c1cccc(-c2ccc3ccccc3c2)c1
IC50 [1]: 110 µM
pIC50 [1]: 3.98
Kd [2]: 400 µM

CC(=O)NCCc1cccc(-c2cccc(C(=O)O)c2)c1
IC50 [1]: 230 µM
pIC50 [1]: 3.64
Kd [2]: 170 µM

O=C(O)c1cccc(-c2ccc(NS(=O)(=O)c3ccccc3)cc2)c1
IC50 [1]: 60 µM
pIC50 [1]: 4.25
Kd [2]: 210 µM

NCCc1ccc(-c2cccc(C(=O)O)c2)cc1
IC50 [1]: 1000 µM
pIC50 [1]: 2.98
Kd [2]: 970 µM

Nc1ccc(-c2cccc(C(=O)O)c2)cn1
IC50 [1]: 170 µM
pIC50 [1]: 3.76
Kd [2]: 130 µM

Cc1cccc(-c2cccc(C(=O)O)c2)c1
IC50 [1]: 170 µM
pIC50 [1]: 3.78
Kd [2]: 300 µM

O=C(O)c1cccc(-c2ccccc2F)c1
IC50 [1]: 130 µM
pIC50 [1]: 3.89
Kd [2]: 170 µM

Cc1nc(N)ncc1-c1cccc(C(=O)O)c1
IC50 [1]: 350 µM
pIC50 [1]: 3.46
Kd [2]: 113 µM

COc1cccc(-c2cccc(C(=O)O)c2)c1
IC50 [1]: 360 µM
pIC50 [1]: 3.44
Kd [2]: 226 µM

O=C(O)c1cccc(-c2cccc(-c3nnn[nH]3)c2)c1
IC50 [1]: 60 µM
pIC50 [1]: 4.24
Kd [2]: 70 µM

CS(=O)(=O)Nc1ccc(-c2cccc(C(=O)O)c2)cc1
IC50 [1]: 370 µM
pIC50 [1]: 3.43
Kd [2]: 100 µM

COc1ccc(-c2cccc(C(=O)O)c2)cc1
IC50 [1]: 150 µM
pIC50 [1]: 3.82
Kd [2]: 250 µM

CC(=O)Nc1ccc(-c2cccc(C(=O)O)c2)cc1
IC50 [1]: 450 µM
pIC50 [1]: 3.35
Kd [2]: 290 µM

O=C(O)c1cccc(-c2ccc(O)cc2)c1
IC50 [1]: 470 µM
pIC50 [1]: 3.33
Kd [2]: 170 µM

CS(=O)(=O)NCc1cccc(-c2cccc(C(=O)O)c2)c1
IC50 [1]: 110 µM
pIC50 [1]: 3.96
Kd [2]: 110 µM

CC(=O)OCc1cccc(-c2cccc(C(=O)O)c2)c1
IC50 [1]: 250 µM
pIC50 [1]: 3.6
Kd [2]: 140 to 181 µM

O=C(O)c1cccc(-c2ccc(-c3nnn[nH]3)cc2)c1
IC50 [1]: 36 µM
pIC50 [1]: 4.48
Kd [2]: 70 µM

O=C(O)c1cccc(-c2cccc(O)c2)c1
IC50 [1]: 110 µM
pIC50 [1]: 3.97
Kd [2]: 110 µM

O=C(O)c1cccc(-c2ccccn2)c1
IC50 [1]: 35 µM
pIC50 [1]: 4.46
Kd [2]: 159 µM

O=C(O)c1cccc(-c2cncs2)c1
IC50 [1]: 800 µM
pIC50 [1]: 3.09
Kd [2]: 900 µM

CC(=O)Nc1cccc(-c2cc(C(=O)O)cc(-c3cccc(NC(C)=O)c3)c2)c1
IC50 [1]: 2.9 µM
pIC50 [1]: 5.53
Kd [2]: 20 to 30 µM

CSc1ccc(-c2cccc(C(=O)O)c2)cc1
IC50 [1]: 400 µM
pIC50 [1]: 3.4
Kd [2]: 1000 µM

O=C(O)c1cccc(-c2cncnc2)c1
IC50 [1]: 800 µM
pIC50 [1]: 3.1
Kd [2]: 900 µM

CC(=O)Nc1ccc(-c2cc(C(=O)O)cc(-c3ccc(NC(C)=O)cc3)c2)cc1
IC50 [1]: 48 µM
pIC50 [1]: 4.32
Kd [2]: 70 µM

Cn1cccc1-c1cccc(C(=O)O)c1
IC50 [1]: 500 µM
pIC50 [1]: 3.3
Kd [2]: 590 µM

O=C(O)c1cccc(-c2cccc(F)c2)c1
IC50 [1]: 130 µM
pIC50 [1]: 3.88
Kd [2]: 240 µM

Nc1ccc(-c2cccc(C(=O)O)c2)cc1
IC50 [1]: 330 µM
pIC50 [1]: 3.48
Kd [2]: 330 µM

NC(=O)c1cccc(-c2cccc(C(=O)O)c2)c1
IC50 [1]: 260 µM
pIC50 [1]: 3.58
Kd [2]: 220 µM

NCCc1cccc(-c2cccc(C(=O)O)c2)c1
IC50 [1]: 110 µM
pIC50 [1]: 3.95
Kd [2]: 300 µM

CS(=O)(=O)c1cccc(-c2cccc(C(=O)O)c2)c1
IC50 [1]: 120 µM
pIC50 [1]: 3.91
Kd [2]: 150 µM

O=C(O)c1cccc(-c2ccccc2O)c1
IC50 [1]: 50 µM
pIC50 [1]: 4.3
Kd [2]: 175 µM

CC(=O)Nc1cccc(-c2cc(C(=O)O)cc(-c3ccncc3)c2)c1
IC50 [1]: 100 µM
pIC50 [1]: 3.99
Kd [2]: 70 µM

CC(=O)NCCc1ccc(-c2cccc(C(=O)O)c2)cc1
IC50 [1]: 520 µM
pIC50 [1]: 3.28
Kd [2]: 190 µM

COC(=O)c1cccc(-c2cccc(C(=O)O)c2)c1
IC50 [1]: 260 µM
pIC50 [1]: 3.59
Kd [2]: 144 µM

COc1ccccc1-c1cccc(C(=O)O)c1
IC50 [1]: 250 µM
pIC50 [1]: 3.6
Kd [2]: 123 µM

O=C(O)c1cccc(-c2ccc3[nH]ccc3c2)c1
IC50 [1]: 310 µM
pIC50 [1]: 3.51
Kd [2]: 400 µM

Cc1ccccc1-c1cccc(C(=O)O)c1
IC50 [1]: 90 µM
pIC50 [1]: 4.05
Kd [2]: 170 µM

NC(=O)c1ccc(-c2cccc(C(=O)O)c2)cc1
IC50 [1]: 180 µM
pIC50 [1]: 3.73
Kd [2]: 200 to 350 µM

CC(=O)c1ccc(-c2cccc(C(=O)O)c2)cc1
IC50 [1]: 380 µM
pIC50 [1]: 3.42
Kd [2]: 280 µM

O=C(O)c1cc(-c2ccc3ncccc3c2)cc(-c2ccc3ncccc3c2)c1
IC50 [1]: 110 µM
pIC50 [1]: 3.94
Kd [2]: 70 µM

CC(=O)Nc1cccc(-c2cccc(C(=O)O)c2)c1
IC50 [1]: 35 µM
pIC50 [1]: 4.45
Kd [2]: 100 µM

O=C(O)c1cccc(-c2ccc3cccnc3c2)c1
IC50 [1]: 240 µM
pIC50 [1]: 3.61
Kd [2]: 160 µM

COC(=O)c1ccccc1-c1cccc(C(=O)O)c1
IC50 [1]: 210 µM
pIC50 [1]: 3.69
Kd [2]: 200 µM

O=C(O)c1cccc(-c2cccc(CO)c2)c1
IC50 [1]: 900 µM
pIC50 [1]: 3.04
Kd [2]: 230 µM

O=C(O)c1cccc(-c2cnc(-n3ccnc3)nc2)c1
IC50 [1]: 1300 µM
pIC50 [1]: 2.89
Kd [2]: 1000 to 1160 µM

CS(=O)(=O)NCCc1cccc(-c2cccc(C(=O)O)c2)c1
IC50 [1]: 370 µM
pIC50 [1]: 3.43
Kd [2]: 200 µM

CS(=O)(=O)NCc1ccc(-c2cccc(C(=O)O)c2)cc1
IC50 [1]: 450 µM
pIC50 [1]: 3.35
Kd [2]: 240 µM

O=C(O)c1cccc(-c2ccc(F)cc2)c1
IC50 [1]: 360 µM
pIC50 [1]: 3.45
Kd [2]: 312 µM

CS(=O)(=O)c1ccc(-c2cccc(C(=O)O)c2)cc1
IC50 [1]: 380 µM
pIC50 [1]: 3.42
Kd [2]: 361 µM
